Experimental data reported in PubChem BioAssay.
Records with an inconclusive call do not appear.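 The calls were made as follows, unless noted: active = viability increase at or above a cutoff of the median across tested compounds plus 3 SD (cut at about 8.5% in these data, passing the limit was not always enough); inconclusive = some gains above the cutoff, reason not given; inactive = the rest.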

Assays:
[1] = OD615 S. cerevisiae growth inhibition, permissive medium, pilot counter-assay, permissive growth control for S. cerevisiae lifespan shortening project (AID 705;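 active = growth inhibition above 25% in both replicates, a cutoff set 3 SD above the mean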); conditions: OD615, 24 h, at 10 µM, stronger effect = higher value
How it was run: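 assay system = Saccharomyces cerevisiae strain carrying genetically modified DeaD replicative-lifespan system | technique = absorbance (optical density) at 615 nm | buffer or medium = permissive raffinose/galactose medium | timing = cells pre-grown 4 h, then 24 h compound exposure, 30 °C humidified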

[2] = Restrictive medium S. cerevisiae growth inhibition, OD615, pilot screen of yeast lifespan reduction project, restrictive growth control (AID 706;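 active = growth inhibition above a set limit, 3 SD over mean compound inhibition, in both replicates, cut at about 43% in these data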;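 also: modified DeaD lifespan yeast strain shifted to restrictive glucose medium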); conditions: OD615, 48 h, at 10 µM, stronger effect = higher value
How it was run: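 System: modified S. cerevisiae. Buffer or medium: CSMM-D glucose medium. Incubation: 4 h pre-growth plus 48 h compound exposure, 30 °C. Detection: absorbance (optical density) measured at 615 nm.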

[3] = viability gain of MRP-1-high H69AR cells under doxorubicin, pilot screen, MRP-1 activator project, CellTiter-Glo, duplicate (AID 807); conditions: H69AR viability with doxorubicin, CellTiter-Glo luminescence; at 10 µM; stronger effect = higher value;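 also: compound pretreatment 18-22 h then 72 h combined with doxorubicin; 0% = doxorubicin alone and 100% = vehicle without doxorubicin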
[4] = growth suppression of beta-catenin knockout HCT116, pilot screen, human colon tumor cells (AID 823;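 active = cell viability at or below a set limit in both duplicate runs, the limit being the all-compound median minus 4 SD, cut at about 23% in these data, passing the limit was not always enough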;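 also: 0% = wells killed by 20 µM Hyamine and 100% = untreated DMSO cell wells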); conditions: CellTiter-Glo, 60 h, at 10 µM, stronger effect = lower value
[5] = growth suppression of PTEN-deleted HCT116, pilot screen, cell-based, HCT116 clonal line, CellTiter-Glo (AID 824;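 active = viability at or below 27.92% in each of two runs, the all-compound median minus 4 SD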;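 also: 0% = 20 µM Hyamine control and 100% = vehicle cell control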); conditions: 60 h, at 10 µM, stronger effect = lower value
[6] = inhibitors of the yeast RAM network, pilot screen, dse1pr::URA3 reporter, 5-FOA selection (AID 869;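 active = inhibition over a set limit, the all-compound mean plus 3 SD, in both replicate runs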;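 also: 0% = DMSO wells with no growth and 100% = 10 µM 1-NA-PP1 with full growth; RAM network block rescues cells from 5-FOA so hits raise OD615 growth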); conditions: S. cerevisiae dse1pr::URA3 5-FOA growth, OD615, 2 d; at 10 µM; stronger effect = higher value; strain carries analog-sensitive mutant Cbk1 kinase
[7] = RAM signaling pathway blockade in yeast – S. cerevisiae, Pdr1DBD-CYC8 efflux-inhibited sensitized strain, primary screen (AID 1298;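 active = RAM network inhibition above 8.4% in each of two replicates, 3 SD over the compound average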;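 also: 0% = DMSO untreated cells without growth and 100% = 10 µM 1-NA-PP1 full growth; higher means more yeast growth rescued from 5-FOA killing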); conditions: S. cerevisiae cbk1-as DSE1-URA3 strain, 5-FOA growth OD615, 2 d; at 50 µM; stronger effect = higher value

CC(=O)N1CCc2cc(C(=O)CN3CCCN(Cc4ccc(F)cc4)C3)ccc21
inactive: growth inhibition [1] 4.55% | growth inhibition [2] 9.21% | viability increase [3] -1.12% | viability [4] 102% | viability [5] 95.8% | inhibition [6] 1.48% | RAM network inhibition [7] 2.92%

CC(C)=C1SC(N2CCN(Cc3ccccc3)CC2)=NC1=O
inactive: growth inhibition [1] -6.78% | growth inhibition [2] -0.855% | viability increase [3] -2.86% | viability [4] 94.9% | viability [5] 97.5% | inhibition [6] 0.52% | RAM network inhibition [7] 4.6%

Cn1c(NC(=O)C2CCCC2)cc(=O)n(C)c1=O
inactive: growth inhibition [1] 0.48% | growth inhibition [2] -4.17% | viability increase [3] -0.06% | viability [4] 105% | viability [5] 95.4% | inhibition [6] 0.58% | RAM network inhibition [7] -1.4%

CCCn1nc(NC(=O)CC(C)C)c2cc3ccccc3nc21
inactive: growth inhibition [1] -14.6% | growth inhibition [2] -11.4% | viability increase [3] -5.27% | viability [4] 87.5% | viability [5] 87.3% | inhibition [6] 2.49% | RAM network inhibition [7] 3.01%

COc1ccccc1C(=O)NC(C)c1nc2ccccc2[nH]1 (stereo not drawn)
inactive: growth inhibition [1] -3.51% | growth inhibition [2] -5.35% | viability increase [3] 2.18% | viability [4] 99% | viability [5] 93% | inhibition [6] 3.37% | RAM network inhibition [7] 1.06%

CCSc1nnc2c(n1)OC1(CCCC1)Nc1ccccc1-2
inactive: growth inhibition [1] -13.8% | growth inhibition [2] -3.69% | viability increase [3] -0.51% | viability [4] 97.3% | viability [5] 93.5% | inhibition [6] 1.45% | RAM network inhibition [7] 5.92%

CCC1CCCCN1C(=O)CSc1nnc(-c2ccc(Cl)cc2)o1 (stereo not drawn)
inactive: growth inhibition [1] 0.365% | growth inhibition [2] -5.16% | viability increase [3] 0.28% | viability [4] 87% | viability [5] 90.9% | inhibition [6] 1.89% | RAM network inhibition [7] 5.69%

O=P(/C(=N/O)Sc1ccccc1)(N1CCOCC1)N1CCOCC1
inactive: growth inhibition [1] -7.6% | growth inhibition [2] 1.87% | viability increase [3] -4.88% | viability [4] 90% | viability [5] 97% | inhibition [6] 0.62% | RAM network inhibition [7] 4.34%

CC1Cc2ccccc2N1C(=O)c1cnc2n(c1=O)CCS2 (stereo not drawn)
inactive: growth inhibition [1] -2.36% | growth inhibition [2] -4.37% | viability increase [3] -0.53% | viability [4] 94.4% | viability [5] 98.9% | inhibition [6] -0.135% | RAM network inhibition [7] 2.13%

O=C1NCC2=C1C(c1ccc(Br)cc1)Nc1ccccc1N2 (stereo not drawn)
inactive: growth inhibition [1] -14.3% | growth inhibition [2] -0.565% | viability increase [3] 0.99% | viability [4] 106% | viability [5] 96.1% | inhibition [6] -0.645% | RAM network inhibition [7] -2.69%

O=C(NCc1cccnc1)c1cccc(S(=O)(=O)N2CCOCC2)c1
inactive: growth inhibition [1] -7.59% | growth inhibition [2] 1.51% | viability increase [3] 0.32% | viability [4] 103% | viability [5] 101% | inhibition [6] 1.6% | RAM network inhibition [7] 0.62%

COc1ccc(OC)c(CNC(=O)CCc2nc(-c3cccs3)no2)c1
inactive: growth inhibition [1] 2.87% | growth inhibition [2] 11.3% | viability increase [3] -2.92% | viability [4] 98% | viability [5] 93.4% | inhibition [6] 1.71% | RAM network inhibition [7] 2.56%

COc1ccc(OCCOC(=O)Nc2ccccc2)cc1
inactive: growth inhibition [1] -13.2% | growth inhibition [2] -6.21% | viability increase [3] 1.53% | viability [4] 93.4% | viability [5] 94.1% | inhibition [6] 1.64% | RAM network inhibition [7] 5.48%

C1CCC2(CC1)C1=C(CCCC1)Nc1nnnn12
inactive: growth inhibition [1] -4.35% | growth inhibition [2] 1.16% | viability increase [3] -1.07% | viability [4] 93.5% | viability [5] 87.8% | inhibition [6] 2.16% | RAM network inhibition [7] 5.77%

CCOc1ccccc1NC(=O)C1CCN(S(=O)(=O)c2cccc3cccnc23)CC1
inactive: growth inhibition [1] 1.06% | growth inhibition [2] -4.09% | viability increase [3] -3.97% | viability [4] 85.2% | viability [5] 80.9% | inhibition [6] 1.24% | RAM network inhibition [7] 1.72%

CCn1c(CCC(=O)Nc2cc(F)ccc2C)nc2cc(S(=O)(=O)N(C)C)ccc21
inactive: growth inhibition [1] -6.57% | growth inhibition [2] -1.81% | viability increase [3] -0.38% | viability [4] 99.5% | viability [5] 97.1% | inhibition [6] 2.07% | RAM network inhibition [7] 6.18%

COc1cc(C2C(C#N)=C(C)NC3=C2C(=O)CC(C)(C)C3)ccc1OCCO (stereo not drawn)
inactive: growth inhibition [1] -9.96% | growth inhibition [2] -14.6% | viability increase [3] -0.94% | viability [4] 97.8% | viability [5] 104% | inhibition [6] 1.43% | RAM network inhibition [7] 3.55%

CCc1nnc(NC(=O)CSc2nnc(Cc3cccn3C)n2CCOC)s1
inactive: growth inhibition [1] -4.61% | growth inhibition [2] 32.5% | viability increase [3] -0.66% | viability [4] 96.8% | viability [5] 98.3% | inhibition [6] 0.98% | RAM network inhibition [7] 2.84%

CC(NC(=O)c1ccc(Cl)cc1)C(=O)N1CCCCC1 (stereo not drawn)
inactive: growth inhibition [1] 2.3% | growth inhibition [2] 0.39% | viability increase [3] 0.75% | viability [4] 98% | viability [5] 96.9% | inhibition [6] 2.58% | RAM network inhibition [7] 5.32%

Cc1ccc(S(=O)(=O)NCC(=O)N2CCCCC2)cc1
inactive: growth inhibition [1] -11.1% | growth inhibition [2] -11.9% | viability increase [3] -1.13% | viability [4] 97.8% | viability [5] 102% | inhibition [6] 0.465% | RAM network inhibition [7] 1.88%

Cc1cc2nc(SCCN3CCCC3)[nH]c2cc1C
inactive: growth inhibition [1] 7.63% | growth inhibition [2] -8.07% | viability increase [3] -4.4% | viability [4] 83.1% | viability [5] 89.1% | inhibition [6] 3.22% | RAM network inhibition [7] -0.81%

Cc1c(N=C/C=C/c2ccccc2)cnn1C
inactive: growth inhibition [1] -8.46% | growth inhibition [2] -12.3% | viability increase [3] -5.08% | viability [4] 91.7% | viability [5] 90.5% | inhibition [6] 1.85% | RAM network inhibition [7] 3.36%

CC1CCCCC1NC(=O)CCS(=O)(=O)c1cccc2nonc12 (stereo not drawn)
inactive: growth inhibition [1] -0.105% | growth inhibition [2] 2.68% | viability increase [3] -2.34% | viability [4] 98.9% | viability [5] 102% | inhibition [6] -0.06% | RAM network inhibition [7] 0.88%

CC1(C)Cc2c(sc3c2c(=N)n(Cc2ccco2)c(=O)n3Cc2ccc(Cl)cc2)CO1
inactive: growth inhibition [1] -1.16% | growth inhibition [2] 6.14% | viability increase [3] -4.55% | viability [4] 79.9% | viability [5] 70.6% | inhibition [6] 1.69% | RAM network inhibition [7] 4.49%
